GASC-1 inh: blocks human GASC-1 demethylase activity; GST-JMJD2C(1-420) H3K9me3 demethylation, DELFIA europium; inhibition, % at 2.35 µM; hit rate 0.069% among 330,000;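 active = more than half of a compound's replicate wells show inhibition beyond 50%, single wells judged on their own value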;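 also: signal counts dimethyl H3K9 product captured on neutravidin plate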
SR-BI HDL uptake: mouse SR-BI HDL lipid transfer inhibition; Q61009; ldlA[mSR-BI] CHO cells, DiI-HDL uptake fluorescence, 3 h; inhibition, % at 12.5 µM; hit rate 0.96% among 320,000;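 active = mean replicate inhibition of at least 70% and a set share of replicates each scoring 70 or more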
AHR act: activates the human aryl hydrocarbon receptor | AID 2796 | AHR-responsive luciferase reporter cells, luminescence | P35869 | hit rate 2.5% among 320,000 | activation, % at 5 µM; in the data active = activation above about 47%
SR-BI DiI-HDL act: enhances SR-BI lipid uptake from DiI-HDL; CHO ldlA[mSR-BI] cells, DiI-HDL uptake fluorescence, 3 h; 100 = double the neutral-control signal; activation, % at 12.5 µM; hit rate 0.096% among 320,000;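 active = mean replicate activation of at least 60% and every replicate at or above 60%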
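Assay system: LDL receptor-deficient CHO ldlA cells overexpressing murine SR-BI / Medium: BSA-supplemented, HEPES-buffered Ham's F12, pH 7.4 / Probe or stimulus: DiI-labelled HDL at 10 µg/mL final / Timing: compound with DiI-HDL co-incubation, 3 h at 37 °C / Technique: bottom-read cell fluorescence after medium removal, ex 550/em 595 nm / Measure: HDL uptake via cellular fluorescence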
GAA850 FXN act: activators of GAA850 frataxin (FXN) promoter | HEK293 lucGAA850 FXN promoter luciferase reporter, 24 h; percent of 10 µM SAHA response | activation, % at 6 µM | hit rate 0.56% among 360,000 | AID 540364;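 active = activation above the average of all compounds screened plus 3 SD, cutoff fixed separately per campaign, cut at about 7.5% in these data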
GAA30 FXN cntr: GAA30 FXN promoter activation counter-screen; shares compounds with GAA850 FXN act; HEK293 lucGAA30 FXN promoter luciferase, 24 h; DMSO = 0%, 5 µM ipriflavone = 100%; hit rate 66% among 1,900; activation, % at 6 µM;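 active = mean activation above the mean of solvent-only control wells plus 3 SD, cut at about 22% in these data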;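 also: counterscreen of GAA850 promoter hits where activity marks nonselective or luminescence artifacts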
FXN GAA850 conf: GAA850 FXN promoter activation confirmation | shares compounds with GAA850 FXN act | HEK293 lucGAA850 FXN promoter luciferase reporter, 24 h; 100% = activation by SAHA | activation, % at 6 µM | hit rate 86% among 1,900;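 active = mean activation above a set limit taken from the primary screen, cut at about 8% in these data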
Hits are given with their value; n = inactive; x = not tested or not shown. A selection: hits, their analogues and other compounds. The true share with any hit is near 3.7%.

SMILES	GASC-1 inh	SR-BI HDL uptake	AHR act	SR-BI DiI-HDL act	GAA850 FXN act	GAA30 FXN cntr	FXN GAA850 conf
CCC(C)Sc1nnc(NS(=O)(=O)Cc2ccccc2)s1 (stereo not given)	n	n	n	n	n	x	x
O=c1c2c3c(sc2nc2n1N=C(c1cccs1)CS2)CCCC3	n	n	n	n	9.6	87.4	40.2
O=C(Cc1ccc(Cl)cc1)N/N=C/c1ccncc1	n	n	n	n	n	x	x
COc1ccc(-c2nc(C#N)c(NCC3CCCO3)o2)cc1 (stereo not given)	n	n	n	n	n	x	x
O=C(Nc1ccon1)c1cc2c(s1)CCCCCC2	n	n	n	n	8.8	113	36
O=C(N/N=C\c1cccc(Cl)c1)c1n[nH]c2c1CCCC2	n	n	n	n	10.2	72.6	19.9
N#Cc1cc2c(nc1SCC(N)=O)CCCCC2	n	n	n	n	9.6	108	38
COc1ccc(OC)c(S(=O)(=O)NC(=O)C2(C)CCN2C(=O)c2ccco2)c1 (stereo not given)	x	x	x	x	n	x	x
O=C(CN1C2=NCCN2c2ccccc21)c1ccc2c(c1)OCO2	n	x	n	x	n	x	x
CN(C)c1cccc(NC(=O)C2(C)Cc3c(-c4cccnc4)ccnc3O2)c1 (stereo not given)	x	x	x	x	n	x	x
CCN(CC(=O)Nc1ccccc1OC)C(=O)CN1C(=O)NC(C)(c2ccccc2)C1=O (stereo not given)	n	n	n	n	n	x	x
COc1ccc(NC(=S)Nc2cc(C)cc(C)n2)cc1OC	n	n	n	n	n	x	x
COc1ccc(/C=N/NC(=O)CCn2nnc3ccccc32)cc1	n	n	n	n	n	x	x
COc1cc(/C=N/Nc2ccccn2)ccc1OCC(C)C	n	n	71	n	7.8	87	38
COc1cc2c(cc1OC)/C(=C/C(=O)c1ccccc1)NCC2	n	n	n	n	8.5	29.0	15.5
CC(=O)Nc1ccc(NC(=O)CN(c2ccc(C(C)C)cc2)S(=O)(=O)c2ccccc2)cc1	n	n	n	n	n	x	x
CN(/N=C/c1cccnc1)c1cnc2ccccc2n1	n	n	n	n	9.3	132	34
COc1ccc(OC)c(/C=C/C(=O)N2C(=O)c3cccc(N)c3C2=O)c1	n	n	n	n	9.2	n	8.9
CCOC(=O)c1nc2ccccc2c(=O)[nH]1	n	n	n	n	8.1	69	23
Cn1c(-c2ccccc2)n[nH]c1=S	n	n	n	n	n	x	x
CCOC(=O)C(CC)n1cnc2c(nnn2-c2ccc(F)cc2)c1=O (stereo not given)	n	n	n	n	19.0	n	n
O=C(c1ccc(-c2ccc(Cl)cc2Cl)o1)N1CCOCC1	n	x	n	x	9.1	114	46
CCNc1c(NCC)c(=O)c1=O	n	n	n	n	n	x	x
COc1nc(N(C#N)CC(N)=O)nc(N2CCCC2)n1	n	n	n	n	12	n	18
Fc1ccccc1N=C1NN=C(c2ccccc2)CS1	n	n	n	n	8.0	124	41
SMILES	GASC-1 inh	SR-BI HDL uptake	AHR act	SR-BI DiI-HDL act	GAA850 FXN act	GAA30 FXN cntr	FXN GAA850 conf
C[C@H]1CN([C@@H](C)CO)C(=O)CCCn2cc(nn2)CO[C@@H]1CN(C)C(=O)c1ccncc1	x	x	x	x	n	x	x
Cc1nnc(NC(=O)c2ccccc2NC(=O)c2ccccc2)s1	n	n	n	n	n	x	x
O=c1cc(-c2ccccc2)oc2ccc(O)cc12	n	n	n	n	9.2	134	42
CC[C@@]12C(=O)N(c3cccc(F)c3)C(=O)N1[C@H](c1ccc(Cl)cc1)[C@@H]1C(=O)N(C3CCCCC3)C(=O)[C@@H]12	n	n	n	n	9.0	23	15
CCOC(=O)C1C(=O)NC(c2ccccc2)=NC1c1ccc(OC)cc1 (stereo not given)	n	n	n	n	n	x	x
CS(=O)(=O)c1ccc(C(=O)NCCN2C(=O)S/C(=C\c3cccnc3)C2=O)cc1[N+](=O)[O-]	n	x	n	x	14	148	44
O=C(Nc1cccnc1Cl)c1ccc2c(Cl)c3c(nc2c1)CCC3	n	n	x	n	7.7	113	30
CCCCNC(=O)[C@@H]1CSC2c3ccc(OC)c(OC)c3C(=O)N21 (stereo not given in full)	n	n	n	n	n	x	x
CC(C)(C)n1nnnc1C(c1ccc(F)cc1)N(Cc1ccc(F)cc1)Cc1ccco1 (stereo not given)	n	n	n	n	15	n	15
CS(=O)(=O)c1ccc(C(=O)OCC(=O)Nc2cccnc2Cl)cc1[N+](=O)[O-]	n	n	n	n	8.0	31	20
CC(=O)Nc1ccc(N(CC(O)Cn2c3ccccc3c3ccccc32)S(=O)(=O)c2ccc(C)cc2)cc1 (stereo not given)	n	n	n	n	16	n	12
Cc1ccc(S(=O)(=O)N2c3ccccc3NC(=O)CC2C)cc1 (stereo not given)	n	n	n	n	n	x	x
CC(=O)c1cccc(NC(=S)N2CCN(CCN3C(=O)c4cccc5cccc(c45)C3=O)CC2)c1	n	n	n	n	n	x	x
CCCCOC(=O)Nc1ccc2c(C)cc(=O)oc2c1	n	n	n	n	7.7	119.9	38.5
S=C(c1ccc(-c2ccccc2Cl)o1)N1CCCCC1	n	n	n	n	8.6	113	39
COc1ccc(CCN(C)c2ccc(S(=O)(=O)N3CCCC3)cc2[N+](=O)[O-])cc1OC	n	n	n	n	9.9	n	11
CCOC(=O)CNC(=S)N(Cc1cccs1)C1CCCCC1	n	n	n	n	8.0	n	9.2
O=C(CC(=O)c1ccccc1)Nc1ccc(Cl)cc1	n	n	n	n	n	x	x
CCOC(=O)c1sc(-c2ccc(OC)cc2)cc1N	n	n	n	n	9.7	108.5	30.0
COC(=O)N(C)C[C@@H]1OCc2ccccc2-c2c(n(C)c3ccccc23)C(=O)N([C@H](C)CO)C[C@@H]1C	x	x	x	x	16	33	14
Cc1cc(N2CCCCC2)n2nc(C)c(-c3ccccc3)c2n1	n	n	n	n	n	x	x
COc1ccc(C=O)cc1OC1C=CCCC1 (stereo not given)	n	n	n	n	n	x	x
COc1ccc(OC)c2[nH]c(=O)c(CCNC(=O)c3ccc(S(=O)(=O)N4CCCC4)cc3)cc12	n	n	n	n	n	x	x
O=C(/C=C/c1ccc(S(=O)(=O)N2CCOCC2)cc1)Nc1cc(F)ccc1F	n	n	n	n	n	x	x
CCC(C)N(CCNC(=O)c1ccc2c(c1)NC(=O)c1ccccc1S2)C1CCCCC1 (stereo not given)	n	n	n	n	11.0	n	11.0
C[C@@H]1CN([C@H](C)CO)S(=O)(=O)c2ccc(Br)cc2O[C@@H]1CN(C)Cc1ccc(-c2ccccc2)cc1	x	x	x	x	14	24	11
